Measured values from ChEMBL document CHEMBL1154633, “Synthesis and biological evaluation of 2-alkynyl-N6-methyl-5'-N-methylcarboxamidoadenosine derivatives as potent and highly selective agonists for the human adenosine A3 receptor” (J Med Chem, 2009).
pEC50, pKi: −log10 of the molar value. Activity calls are given as the source filed them. No cut-off for these calls is given here.

Experiments:
[1] = biological target: T1, Adenosine receptor A3 (Homo sapiens) (UniProt P0DMS8); assay: Agonist activity at human recombinant adenosine A3 receptor expressed in CHO cells assessed as nonradiaoactive DELFIA Eu-GTP binding treated for 15 mins before addition of Eu-GTP measured after 45 mins by time-resolved fluorometric method relative to Cl-IBMECA; assay type: cell-based; set-up: concentration or dose not given beside the values
T1 sequence (whole entry): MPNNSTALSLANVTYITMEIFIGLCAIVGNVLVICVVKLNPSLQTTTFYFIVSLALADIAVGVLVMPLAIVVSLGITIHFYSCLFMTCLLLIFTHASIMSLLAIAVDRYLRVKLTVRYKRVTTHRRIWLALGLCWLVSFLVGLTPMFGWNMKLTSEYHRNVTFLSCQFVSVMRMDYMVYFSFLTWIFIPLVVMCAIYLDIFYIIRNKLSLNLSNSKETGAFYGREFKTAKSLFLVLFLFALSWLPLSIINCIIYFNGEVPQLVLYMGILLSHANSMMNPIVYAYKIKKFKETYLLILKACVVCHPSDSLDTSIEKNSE

Adenosine receptor A2a = Adenosine receptor A2a (Homo sapiens, UniProt P29274); assay: Displacement of [3H]NECA from human recombinant adenosine A2A receptor expressed in CHO cells; assay type: cell-based
Outline: (§1)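 Competition binding in 96-well microplates with radioligand [3H]NECA on CHO cells stably transfected with human recombinant A2AR or A3R. Ki of unlabeled compound from displacement of specific binding, with 95% confidence intervals.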

Adenosine receptor A1 = biological target: T2, Adenosine receptor A1 (Homo sapiens, UniProt P30542); assay: Displacement of [3H]CCPA from human recombinant adenosine A1 receptor expressed in CHO cells; assay type: cell-based
T2 sequence (P30542 whole entry): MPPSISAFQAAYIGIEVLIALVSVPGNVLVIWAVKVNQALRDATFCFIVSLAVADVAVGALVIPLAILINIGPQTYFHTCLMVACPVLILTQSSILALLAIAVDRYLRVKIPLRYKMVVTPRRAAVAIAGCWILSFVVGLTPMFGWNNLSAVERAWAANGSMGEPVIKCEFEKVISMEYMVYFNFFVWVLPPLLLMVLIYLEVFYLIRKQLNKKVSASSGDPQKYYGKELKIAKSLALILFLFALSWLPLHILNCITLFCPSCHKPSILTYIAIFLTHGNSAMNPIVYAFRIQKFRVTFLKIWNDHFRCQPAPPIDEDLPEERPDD

Adenosine receptor A3 [2] = biological target: T3, Adenosine receptor A3 (Homo sapiens, UniProt P0DMS8); assay: Agonist activity at human recombinant adenosine A3 receptor expressed in CHO cells assessed as nonradiaoactive DELFIA Eu-GTP binding treated for 15 mins before addition of Eu-GTP measured after 45 mins by time-resolved fluorometric method; assay type: cell-based
T3 sequence (P0DMS8 whole entry): T1 sequence (whole entry)

[3] = biological target: Adenosine receptors; A1 & A3 (Homo sapiens) (UniProt P30542+P0DMS8); assay: Selectivity ratio of Ki for human recombinant adenosine A1 receptor to Ki for human recombinant adenosine A3 receptor
Outline: (§2)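 Selectivity is Ki at human A1R (displacement of [3H]CCPA) or at human A2AR (displacement of [3H]NECA) divided by Ki at human A3R (displacement of [3H]NECA). All receptors stably expressed in CHO cells, competition experiments in 96-well microplates.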

Homo sapiens = species on record: Homo sapiens; assay: Selectivity ratio of Ki for human recombinant adenosine A2A receptor to Ki for human recombinant adenosine A3 receptor; outline: as §2
[4] = biological target: T1, Adenosine receptor A3 (Homo sapiens); assay: Agonist activity at human recombinant adenosine A3 receptor expressed in CHO cells assessed as nonradiaoactive DELFIA Eu-GTP binding treated for 15 mins before addition of Eu-GTP measured after 45 mins by time-resolved fluorometric method in presence of increasing saponin concentration; assay type: cell-based
Adenosine receptor A3 [5] = biological target: T3, Adenosine receptor A3; assay: Displacement of [3H]NECA from human recombinant adenosine A3 receptor expressed in CHO cells; assay type: cell-based; outline: as §1
[6] = biological target: T1, Adenosine receptor A3 (Homo sapiens); assay: Ratio of Cl-IBMECA EC50 to compound EC50 for human recombinant adenosine A3 receptor expressed in CHO cells; assay type: cell-based

Adenosine receptor A2a, sequence (P29274 whole entry): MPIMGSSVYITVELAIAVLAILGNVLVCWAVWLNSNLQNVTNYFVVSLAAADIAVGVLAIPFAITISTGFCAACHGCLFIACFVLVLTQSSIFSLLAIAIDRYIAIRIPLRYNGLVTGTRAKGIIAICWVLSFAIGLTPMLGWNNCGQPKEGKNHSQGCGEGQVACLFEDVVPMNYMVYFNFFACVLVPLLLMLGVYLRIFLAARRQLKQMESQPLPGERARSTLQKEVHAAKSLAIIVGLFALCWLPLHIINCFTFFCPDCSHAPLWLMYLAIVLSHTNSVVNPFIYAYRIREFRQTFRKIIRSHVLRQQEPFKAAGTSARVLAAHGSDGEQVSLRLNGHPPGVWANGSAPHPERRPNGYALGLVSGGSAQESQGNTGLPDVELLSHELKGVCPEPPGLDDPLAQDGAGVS

Row | Activity [1] | pKi (Adenosine receptor A2a) | pKi (Adenosine receptor A1) | pEC50 (Adenosine receptor A3 [2]) | Ratio Ki [3] | Ratio Ki (Homo sapiens) | Activity [4] | pKi (Adenosine receptor A3 [5]) | Ratio EC50 [6] | Compound
1 | 9% |  |  |  |  |  |  |  |  | CONc1nc(C#Cc2ccccn2)nc2c1ncn2[C@@H]1O[C@H](CO)[C@@H](O)[C@H]1O
2 | 100% | 4.38 | 4.48 | 6.82 | 76500 | 97000 | inactive | 9.36 |  | CNC(=O)[C@H]1O[C@@H](n2cnc3c(NC)nc(C#Cc4ccccc4)nc32)[C@H](O)[C@@H]1O
3 |  |  |  | 6.44 |  |  |  |  |  | CNC(=O)[C@H]1O[C@@H](n2cnc3c(NCc4ccc(I)cc4)nc(Cl)nc32)[C@H](O)[C@@H]1O
4 | 65% |  |  | 6.54 | 500 | 2500 |  |  |  | CNc1nc(C#Cc2ccccc2)nc2c1ncn2[C@@H]1O[C@H](CO)[C@@H](O)[C@H]1O
5 | 100% | 4.61 | 5.06 | 7.34 | 22000 | 61000 | inactive | 9.40 | 7 | CNC(=O)[C@H]1O[C@@H](n2cnc3c(NC)nc(C#Cc4ccccn4)nc32)[C@H](O)[C@@H]1O
6 | 55% |  |  | 6.49 | 300 | 1100 |  | 8.42 |  | CONc1nc(C#Cc2ccccc2)nc2c1ncn2[C@@H]1O[C@H](CO)[C@@H](O)[C@H]1O
7 | 100% |  |  | 7.28 | 3600 | 16400 | inactive |  | 7 | CNC(=O)[C@H]1O[C@@H](n2cnc3c(NOC)nc(C#Cc4ccccn4)nc32)[C@H](O)[C@@H]1O
8 | 100% | 4.90 | 5.27 | 6.72 | 12500 | 29500 | inactive | 9.37 |  | CNC(=O)[C@H]1O[C@@H](n2cnc3c(NC)nc(C#Cc4ccc(F)cc4)nc32)[C@H](O)[C@@H]1O
9 | 100% |  |  | 6.92 | 4800 | 8600 | inactive |  |  | CNC(=O)[C@H]1O[C@@H](n2cnc3c(NOC)nc(C#Cc4ccccc4)nc32)[C@H](O)[C@@H]1O
10 | 100% |  |  | 6.68 | 1600 | 9800 | inactive |  |  | CNC(=O)[C@H]1O[C@@H](n2cnc3c(NOC)nc(C#Cc4ccc(F)cc4)nc32)[C@H](O)[C@@H]1O
